One experiment relates to A549. In words: In vitro concentration required to inhibit the TNF-alpha-induced RANTES production in A549 human lung epithelium cell line. The experiment is classed as functional, cell-based. An outline of the steps:
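A549 human lung epithelial cells grown in D-MEM with 10% FCS, penicillin/streptomycin and 2 mM glutamine. Cells (4×10⁴/well) pretreated 1 h with compound or vehicle (0.1% DMSO), then stimulated with 100 ng/mL TNF-α for 24 h. RANTES in supernatants measured by quantitative sandwich fluorescent immunoassay.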

The target in experiment [1] is T1, Inhibitor of nuclear factor kappa-B kinase subunit beta (Homo sapiens, UniProt O14920).
T1 sequence (O14920 whole entry): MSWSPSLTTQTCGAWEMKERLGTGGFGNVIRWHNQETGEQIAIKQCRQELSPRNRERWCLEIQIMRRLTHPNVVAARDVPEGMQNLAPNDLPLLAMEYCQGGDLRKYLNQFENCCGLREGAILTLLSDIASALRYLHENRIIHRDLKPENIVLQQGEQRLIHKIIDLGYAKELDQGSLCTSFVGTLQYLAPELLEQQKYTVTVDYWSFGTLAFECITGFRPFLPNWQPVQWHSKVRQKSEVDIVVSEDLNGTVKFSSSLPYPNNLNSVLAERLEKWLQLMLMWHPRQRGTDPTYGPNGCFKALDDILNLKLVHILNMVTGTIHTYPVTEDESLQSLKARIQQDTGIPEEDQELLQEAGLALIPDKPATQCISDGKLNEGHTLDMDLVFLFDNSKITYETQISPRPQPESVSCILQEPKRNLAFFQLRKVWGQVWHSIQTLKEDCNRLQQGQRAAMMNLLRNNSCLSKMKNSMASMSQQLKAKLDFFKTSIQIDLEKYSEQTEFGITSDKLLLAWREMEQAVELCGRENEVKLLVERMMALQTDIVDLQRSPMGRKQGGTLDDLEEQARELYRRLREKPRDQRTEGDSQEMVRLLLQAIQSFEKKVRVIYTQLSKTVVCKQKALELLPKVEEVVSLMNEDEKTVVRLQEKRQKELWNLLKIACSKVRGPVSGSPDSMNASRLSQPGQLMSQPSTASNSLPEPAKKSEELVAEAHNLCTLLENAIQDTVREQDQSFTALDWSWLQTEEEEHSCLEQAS
In words: In vitro inhibitory concentration required against recombinant human IkB kinase beta (IKK-beta). An outline of the steps:
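Recombinant His-tagged human IKK-β from baculovirus-infected insect cells, final […], with biotinylated GST-IκBα(1-54) substrate (final 0.2) in Tris-HCl pH 7.6 buffer with MgCl₂, DTT, Na₃VO₄ and BSA; DMSO final 0.25%. Started with ATP plus [γ-³³P]ATP, 2 h at rt, stopped with EDTA. Substrate captured on streptavidin plates, washed, counted by scintillation.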

A further experiment deals with Jurkat. Put plainly: In vitro inhibition of anti-CD3/anti-CD28-I induced IL-2 release in Jurkat T-cells. The experiment is classed as functional, cell-based. Particulars: Homo sapiens.
The target of experiment [2] is Tyrosine-protein kinase SYK (Homo sapiens, UniProt P43405). Put plainly: Inhibition of human Syk.
Experiment [3] has as its target T2, Inhibitor of nuclear factor kappa-B kinase subunit alpha (Homo sapiens, UniProt O15111).
T2 sequence (O15111 whole entry): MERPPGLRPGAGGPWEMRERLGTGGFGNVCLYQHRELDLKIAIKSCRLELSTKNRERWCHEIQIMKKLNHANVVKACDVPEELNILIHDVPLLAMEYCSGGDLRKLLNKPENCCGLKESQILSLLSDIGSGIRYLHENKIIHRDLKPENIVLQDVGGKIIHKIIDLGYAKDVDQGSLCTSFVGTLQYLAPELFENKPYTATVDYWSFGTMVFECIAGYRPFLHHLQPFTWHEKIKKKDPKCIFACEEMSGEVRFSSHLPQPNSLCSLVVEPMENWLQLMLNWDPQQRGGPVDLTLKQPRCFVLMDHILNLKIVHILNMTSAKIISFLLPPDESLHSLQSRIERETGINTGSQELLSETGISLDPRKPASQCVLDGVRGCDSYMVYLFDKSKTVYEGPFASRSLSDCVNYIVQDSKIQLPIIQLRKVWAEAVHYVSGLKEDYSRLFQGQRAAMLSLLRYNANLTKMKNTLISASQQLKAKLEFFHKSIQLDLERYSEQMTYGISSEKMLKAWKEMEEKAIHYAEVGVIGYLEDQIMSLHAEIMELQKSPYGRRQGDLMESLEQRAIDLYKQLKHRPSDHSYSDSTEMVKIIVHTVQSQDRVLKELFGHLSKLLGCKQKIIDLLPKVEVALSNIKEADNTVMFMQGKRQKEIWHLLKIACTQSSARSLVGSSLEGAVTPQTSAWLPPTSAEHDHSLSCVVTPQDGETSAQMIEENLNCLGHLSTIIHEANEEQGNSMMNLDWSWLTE
In words: Inhibition of human IKK-alpha.

For experiment [4], the system named is Mus musculus. Put plainly: In vivo LPS-induced TNF-alpha production in mice after ip administration (30 min pretreatment). The experiment is classed as functional. Put shortly:
(§1)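 Eight-week-old female BALB/c mice given 200 (per mouse) LPS ip in saline. Compound dosed ip 30 min before LPS, or po in 10% cremophor/saline 60 min before. Blood taken under pentobarbital anaesthesia 90 min after LPS. Plasma TNFα measured by ELISA; mean of 5 mice per group used to calculate percent reduction versus LPS controls; ED₅₀ reported.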

The test system of experiment [5] is Mus musculus. Put plainly: In vivo LPS-induced TNF-alpha production in mice after oral administration (60 min pretreatment). It counts as functional. Put shortly: as §1
Another experiment deals with HEK293. Put plainly: In vitro inhibition of NF-kappaB-Luciferase in HEK293 cell line. The note with it: Homo sapiens. The experiment is classed as functional, cell-based.
The next experiment has as its system PBMC. Put plainly: In vitro inhibition TNF-alpha release in human Peripheral blood mononuclear cells (PBMC). It counts as functional, cell-based.
Experiment [6] addresses T3, Dual specificity mitogen-activated protein kinase kinase 4 (Homo sapiens, UniProt P45985).
T3 sequence (P45985 whole entry): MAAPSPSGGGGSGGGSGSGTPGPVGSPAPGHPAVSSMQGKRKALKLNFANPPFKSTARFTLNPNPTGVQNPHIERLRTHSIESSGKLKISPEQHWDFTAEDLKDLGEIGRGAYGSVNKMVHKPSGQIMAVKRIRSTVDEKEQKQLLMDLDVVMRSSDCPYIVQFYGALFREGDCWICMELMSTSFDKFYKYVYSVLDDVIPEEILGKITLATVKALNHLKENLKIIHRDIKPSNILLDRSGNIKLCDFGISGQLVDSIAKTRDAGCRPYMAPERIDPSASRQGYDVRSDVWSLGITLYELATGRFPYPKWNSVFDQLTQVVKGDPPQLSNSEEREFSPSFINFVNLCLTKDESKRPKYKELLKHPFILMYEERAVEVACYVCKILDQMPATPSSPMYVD
In words: Inhibition of human mitogen-activated protein kinase kinase 4 (MKK4).

The species entered for experiment [7] is Mus musculus. In words: In vitro inhibition of IgE in mouse B-cells. It counts as functional, cell-based.
Experiment [8] has as its target T2, Inhibitor of nuclear factor kappa-B kinase subunit alpha. In words: Inhibition of human IKK-alpha kinase.

Each structure is given as a SMILES string.

As a reminder, the IC50 is the concentration at which inhibition is half-maximal. As for `N#Cc1c(-c2cccc(N)c2)cc(-c2ccccc2O)nc1N`, the IC50 is over 50 µM in the experiment on A549 and 20 µM in experiment [1].
As a reminder, the ED50 is the dose that gives a 50% effect, or the effect in half of the subjects. With `N#Cc1c(-c2cccc(NC(=O)C3CCC(=O)O3)c2)cc(-c2ccccc2O)nc1N` (configuration not stated), the IC50 in the experiment with Jurkat was 15 µM; with A549, 8 µM; in experiment [2] it was over 20 µM; in experiment [3], over 20 µM; in experiment [1], 1.5 µM; in the experiment with HEK293 it was 8 µM. For the same compound, the half-inhibitory concentration (IC50) in the experiment with PBMC was 10 µM; in experiment [6], over 20 µM; in the experiment listed under Mus musculus [7], 0.35 µM. The ED50 is 10 mg/kg with Mus musculus [4] and over 30 mg/kg with Mus musculus [5].
`N#Cc1c(-c2cccc(NC(=O)CCN3CCCCC3)c2)cc(-c2ccccc2O)nc1N`: the IC50 with A549 is 7 µM; in experiment [2], over 20 µM; in experiment [8], 20 µM; in experiment [1] it was 0.6 µM; in experiment [6], over 20 µM. Besides, the values for the 50% effective dose (ED50) in the experiment with Mus musculus [4] and in the experiment on Mus musculus [5] were under 0.03 mg/kg and 2 mg/kg, respectively.
As for `COCC(=O)Nc1cccc(-c2cc(-c3ccccc3O)nc(N)c2C#N)c1`, the IC50 in the experiment with A549 was over 50 µM; in [1], 1.4 µM.
In the same order, the values of `N#Cc1c(-c2cccc(NC(=O)C(O)CCC(=O)O)c2)cc(-c2ccc(O)cc2)nc1N` (configuration not stated) are over 50 µM and over 20 µM.
As to `N#Cc1c(-c2ccccc2C(=O)O)cc(-c2ccccc2O)nc1N`, the IC50 was over 50 µM with A549 and 0.7 µM in experiment [1].
Regarding `N#Cc1c(-c2cccc(NC(=O)C(O)CCC(=O)[O-])c2)cc(-c2ccccc2O)nc1N.[Na+]` (configuration not stated), the values for the IC50 (with A549; in [1]) were 20 µM and 0.9 µM, respectively. For the same compound, the median effective dose (ED50) in the experiment on Mus musculus [4] came to 1.3 mg/kg; in the experiment on Mus musculus [5], 18.7 mg/kg.
For `Cl.N#Cc1c(-c2ccc(N3CCCC3)c(NC(=O)CCN3CCCCC3)c2)cc(-c2ccccc2O)nc1N`, the results for the half-maximal inhibitory concentration (IC50) (in the experiment on A549; in [1]) were 0.8 µM and 1 µM, respectively. Moreover, the median effective dose (ED50) in the experiment on Mus musculus [4] came to 0.8 mg/kg; in the experiment with Mus musculus [5] it was 10.1 mg/kg.
With `CN(C)c1ccc(-c2cc(-c3ccccc3O)nc(N)c2C#N)cc1NC(=O)CCN1CCCCC1.Cl`, the values for the IC50 (in the experiment with A549; in [1]) were 8 µM and 0.8 µM, respectively. Further, the ED50 with Mus musculus [4] is 0.6 mg/kg.

(Values after ChEMBL document CHEMBL1136626, “Discovery of novel and selective IKK-beta serine-threonine protein kinase inhibitors. Part 1” (Bioorg Med Chem Lett, 2003).)
